# From PubChem BioAssay
# Calls of active or inactive are those of the source.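 Rule for the calls, unless noted: active = compounds giving at least 50% inhibition in the cell-based MKP-3 phosphatase rescue imaging test; inactive = the rest.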
# Experiments:
# [1] = inhibitors of TNFa-induced NFkB p65 translocation, primary screen, imaging, HUVEC, MLSMR starter and 10KST1 sets (AID 438;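 active = inhibition above 20% together with a positive visual image hit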;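 note: compound added about 3h40 before a 20 min TNFalpha stimulation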;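 for inhibition: signal is the nuclear over cytoplasmic p65 intensity ratio per well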); settings: HUVEC TNFa-induced p65 nuclear translocation; cell count: measured here: nuclei count (cytotoxicity indicator), at 2.08 µM; inhibition: at 2 µM, stronger effect = higher value, 0% TNFa-plus-vehicle, 100% no-TNFa wells
# [2] = endothelial E-selectin expression blockers – imaging, HUVEC, immunofluorescence, MLSMR starter and 10KST1 sets, primary screen (AID 487;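 active = visually confirmed hit in the image check and inhibition above 20%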;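 for inhibition: signal is fraction of cell area covered by stained E-selectin grains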;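 for nuclei count: 100% = median nuclei count of all wells on the same plate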); settings: HUVEC TNFalpha-induced E-selectin immunofluorescence imaging, at 2 µM; inhibition: stronger effect = higher value; nuclei count: measured here: cell number, toxicity
# [3] = Primary imaging screen for DUSP6 inhibitors that restore phospho-Erk in transfected HeLa cells, chemical complementation (AID 609); settings: HeLa MKP-3 transfected, phospho-Erk imaging KS statistic, at 10 µM, cells stimulated with TPA for 15 min;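 for inhibition: phospho-Erk level distribution per well compared with pooled transfected vehicle control wells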
# [4] = biological target: Dual specificity protein phosphatase 6 (Homo sapiens) (UniProt Q16828); assay: as above; settings: HeLa MKP-3 transfected, phospho-Erk imaging KS statistic; at 10 µM; stronger effect = higher value; cells stimulated with TPA for 15 min
# Dual specificity protein phosphatase 6 (Homo sapiens), sequence (Q16828 whole entry, looked up): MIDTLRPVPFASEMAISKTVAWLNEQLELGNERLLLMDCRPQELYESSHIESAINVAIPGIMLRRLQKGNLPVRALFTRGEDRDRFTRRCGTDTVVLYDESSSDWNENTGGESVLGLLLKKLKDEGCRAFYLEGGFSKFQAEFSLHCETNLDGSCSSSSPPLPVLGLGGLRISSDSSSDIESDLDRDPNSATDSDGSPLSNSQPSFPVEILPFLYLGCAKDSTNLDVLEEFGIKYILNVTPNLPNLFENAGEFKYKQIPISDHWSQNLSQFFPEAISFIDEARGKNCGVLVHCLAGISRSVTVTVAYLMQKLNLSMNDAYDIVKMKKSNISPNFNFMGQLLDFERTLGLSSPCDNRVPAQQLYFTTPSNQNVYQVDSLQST
# [5] = biological target: Voltage-gated potassium channel subunit beta-2 (Rattus norvegicus) (UniProt P62483); assay: inhibitors of rat Kvbeta2 reductase activity – biochemical, NADPH fluorescence, primary screen (AID 622;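 active = fluorescence slope higher than the sample average by over 3 SD, cut at about -0.22 in these data, passing the limit was not always enough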;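 note: slope of raw intensity against log time taken from 70 to 1610 s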); settings: recombinant KvBeta, 4-cyanobenzaldehyde reduction, at 10 µM, stronger effect = higher value
# Voltage-gated potassium channel subunit beta-2 (Rattus norvegicus), sequence (P62483 whole entry, looked up): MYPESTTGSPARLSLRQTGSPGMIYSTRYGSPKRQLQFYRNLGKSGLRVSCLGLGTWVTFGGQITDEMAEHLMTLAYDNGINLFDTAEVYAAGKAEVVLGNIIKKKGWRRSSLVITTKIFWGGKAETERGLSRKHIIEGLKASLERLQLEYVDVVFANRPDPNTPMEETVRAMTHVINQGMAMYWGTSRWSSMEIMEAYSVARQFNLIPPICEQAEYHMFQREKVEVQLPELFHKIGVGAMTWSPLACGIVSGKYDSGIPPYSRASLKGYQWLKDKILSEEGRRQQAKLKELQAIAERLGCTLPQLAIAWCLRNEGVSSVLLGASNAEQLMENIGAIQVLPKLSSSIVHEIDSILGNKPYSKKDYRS
# [6] = biological target: Voltage-gated potassium channel subunit beta-2 (Rattus norvegicus) (UniProt P62483); assay: enhancers of rat Kvbeta2 NADPH turnover – biochemical, NADPH fluorescence, primary screen (AID 623;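 active = NADPH fluorescence slope more negative than the mean of all samples by about 3 SD, 99.7% confidence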;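 note: fluorescence intensity change per second fitted from 20 to 320 s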); settings: Recombinant KvBeta, NADPH fluorescence decrease slope, 10 min; at 10 µM; stronger effect = lower value
# [7] = biological target: Muscarinic acetylcholine receptor M4 (Homo sapiens) (UniProt P08173); assay: M4-linked GIRK flux change, two-sided – cell-based, HEK293 M4/GIRK, thallium flux, BTC-AM, M4 allosteric agonist project, primary screen (AID 625;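 active = fluorescence slope after compound addition differing from the mean of all tested samples at 99.7% confidence, mostly higher but some lower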;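 note: thallium influx through GIRK channels coupled to M4 in HEK293 cells with BTC-AM dye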); settings: at 10 µM, actives lie on both sides
# Muscarinic acetylcholine receptor M4 (Homo sapiens), sequence (P08173 whole entry, looked up): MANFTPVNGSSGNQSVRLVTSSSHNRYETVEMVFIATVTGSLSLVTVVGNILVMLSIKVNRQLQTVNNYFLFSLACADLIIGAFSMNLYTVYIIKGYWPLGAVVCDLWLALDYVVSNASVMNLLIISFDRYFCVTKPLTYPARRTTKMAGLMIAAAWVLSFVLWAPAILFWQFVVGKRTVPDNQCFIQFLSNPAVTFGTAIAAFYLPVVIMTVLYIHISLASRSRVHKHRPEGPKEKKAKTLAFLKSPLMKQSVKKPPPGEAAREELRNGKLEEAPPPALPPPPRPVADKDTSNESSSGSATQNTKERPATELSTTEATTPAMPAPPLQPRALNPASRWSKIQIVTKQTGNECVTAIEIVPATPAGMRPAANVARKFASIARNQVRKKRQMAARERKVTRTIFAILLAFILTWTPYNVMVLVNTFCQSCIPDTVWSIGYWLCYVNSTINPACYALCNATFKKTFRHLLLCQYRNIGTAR
# Method in brief: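 Material: HEK293 cells with M4 receptor and GIRK channels; Times: cells overnight at 37 °C, BTC-AM loading 1 h, reads 2 min total; Technique: kinetic BTC-AM fluorescence sampled at 1 Hz, 10 s pre-addition baseline; Read-out basis: slope over 15–24 s of trace normalized to starting intensity; Controls: carbachol positive, DMSO negative.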
# [8] = inhibitors of larval lipid processing in zebrafish, primary screen, whole organism, PED6 fluorescence, gall bladder and intestine (AID 686;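 active = a full or partial loss of lipid-probe fluorescence in the fish gall bladder, intestine or both, judged by eye; inactive = no fluorescence loss, or compound toxic to the fish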;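 note: larvae 5 to 7 days old with five fish per well; signal comes from phospholipase A2 cleavage of quenched PED6 carried via bile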); settings: Zebrafish larvae PED6 lipid processing, fluorescence scoring; screened at 20 µM (by protocol)
# Method in brief: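 Incubation: overnight exposure of larvae to compound plus PED6 / Test system: live zebrafish larvae aged 5-7 days, whole organism / Amount: 5 larvae per well / Read-out basis: visual per-well fluorescence inhibition score / Signal: visual fluorescence microscopy scoring of gall bladder, gut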
# [9] = loss of swimming-algae plug formation – whole organism, Chlamydomonas reinhardtii, WT vs cilia-less mutant, absorbance, 96-well, primary screen (AID 463189;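 active = inhibition at or above 50% relative to wild type and mutant plate controls; inactive = inhibition below 50%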;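 note: 0% = wild type cc124 cells in DMSO and 100% = ciliumless bld1 mutant cells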); settings: Chlamydomonas reinhardtii gravitaxis, OD600 absorbance, 2 days; at 10 µM; stronger effect = higher value
# [10] = measured here: cell density z-score
# [11] = measured here: nuclear c-Myc green intensity z-score
# [12] = measured here: nuclear pErk red intensity z-score, stronger effect = higher value
Structure (SMILES),cell count [1],inhibition [1],inhibition [2],nuclei count [2] [%],"z-score [3, 10]","z-score [3, 11]","z-score [3, 12]",inhibition [4],fluorescence slope [5],NADPH fluorescence slope [6],fluorescence slope [7],outcome [8],inhibition [9]
CCOC(=O)/C=c1\s/c(=C(\C#N)C(=O)OCC)n(-c2ccccc2)c1=O,653,-4.6% (inactive),-12% (inactive),151,-0.465,-0.678,-0.157,1.42% (inactive),-0.359 (inactive),-6.6e-07 (inactive),0.00573 (inactive),inactive,-7.74% (inactive)
CS(=O)(=O)c1ccc2nc(NC(NC(=O)c3ccco3)(C(F)(F)F)C(F)(F)F)sc2c1,376,-6.2% (inactive),9.6% (inactive),162,-0.876,1.31,0.831,3.42% (inactive),-0.451 (inactive),-8.9e-05 (inactive),0.00497 (inactive),inactive,2.54% (inactive)
COCCNc1oc(-c2ccc(F)cc2)nc1C#N,631,-8.1% (inactive),-48.8% (inactive),162,1.98,-0.407,1.1,24% (inactive),-0.446 (inactive),-6.5e-05 (inactive),0.00617 (inactive),inactive,-8.51% (inactive)
CSc1nncc(=O)[nH]1,642,1.5% (inactive),-96.8% (inactive),160,0.525,-0.545,-0.327,6.51% (inactive),-0.452 (inactive),-4.4e-05 (inactive),0.00648 (inactive),inactive,-3.84% (inactive)
CC1(C)Cc2c(c(N3CCCCC3)[nH]c(=S)c2C#N)CS1,574,-7.8% (inactive),-103% (inactive),151,-0.509,-1.94,0.0392,-10.6% (inactive),-0.479 (inactive),-0.000148 (inactive),0.00629 (inactive),inactive,12.9% (inactive)
Cc1cc(C)nc(N(C#N)CN2C(=O)c3ccccc3C2=O)n1,629,6.2% (inactive),26.6% (inactive),107,-0.879,0.404,-0.916,-9.53% (inactive),-0.523 (inactive),-3.9e-05 (inactive),0.00446 (inactive),inactive,30.7% (inactive)
O=C1C2ON(c3ccccc3)C(c3cccnc3)C2C(=O)N1c1ccc(Cl)c(Cl)c1 (stereo unspecified),666,-5.7% (inactive),-61.8% (inactive),147,-0.87,0.124,-0.00603,-5.62% (inactive),-0.479 (inactive),-2.8e-05 (inactive),0.00562 (inactive),inactive,11.2% (inactive)
O=C(NCCN1CCCCC1)/C(=N\O)c1ccccc1,515,-13% (inactive),18.4% (inactive),155,1.4,0.164,-0.171,23.8% (inactive),-0.4 (inactive),-3.3e-05 (inactive),0.00408 (inactive),inactive,2.85% (inactive)
CSc1nc2[nH]c3c(c2c2ncnn12)CCCC3,547,-3.6% (inactive),37.3% (inactive),171,-0.205,-0.317,-0.0331,1.98% (inactive),-0.379 (inactive),-4.9e-05 (inactive),0.00321 (inactive),inactive,44.1% (inactive)
CCCCOc1ccc(C(=O)NCC(=O)NCC(=O)OCC)cc1,357,-8.2% (inactive),-101% (inactive),108,-0.206,0.434,-0.573,-6.59% (inactive),-0.49 (inactive),4.9e-06 (inactive),0.00496 (inactive),inactive,-13.2% (inactive)
CC1(C)CC(=O)C2=C(C1)OC(N)=C(C#N)C2C1C=CCCC1 (stereo unspecified),725,-1.5% (inactive),-74.9% (inactive),173,-0.465,0.0637,1.38,7.83% (inactive),-0.43 (inactive),-5.1e-05 (inactive),0.00473 (inactive),inactive,9.73% (inactive)
COC(=O)c1ccc(C2/C(=C(\O)c3cccc(OC)c3)C(=O)C(=O)N2CCCN(C)C)cc1 (stereo unspecified),632,-19.7% (inactive),-82.8% (inactive),145,0.797,-1.05,-0.8,7.21% (inactive),-0.524 (inactive),-1.5e-05 (inactive),0.006 (inactive),inactive,20.5% (inactive)
